In PMC3064798 (Nucleic Acids Research, 2011):

Target: T1, Vent(exo^−) polymerase (Thermococcus litoralis, UniProt P30317, D141A/DEL1082-1471/DEL495-1032/E143A)
T1 sequence (P30317 with tags, fused parts or gaps D141A/E143A/DEL495-1032/DEL1082-1471): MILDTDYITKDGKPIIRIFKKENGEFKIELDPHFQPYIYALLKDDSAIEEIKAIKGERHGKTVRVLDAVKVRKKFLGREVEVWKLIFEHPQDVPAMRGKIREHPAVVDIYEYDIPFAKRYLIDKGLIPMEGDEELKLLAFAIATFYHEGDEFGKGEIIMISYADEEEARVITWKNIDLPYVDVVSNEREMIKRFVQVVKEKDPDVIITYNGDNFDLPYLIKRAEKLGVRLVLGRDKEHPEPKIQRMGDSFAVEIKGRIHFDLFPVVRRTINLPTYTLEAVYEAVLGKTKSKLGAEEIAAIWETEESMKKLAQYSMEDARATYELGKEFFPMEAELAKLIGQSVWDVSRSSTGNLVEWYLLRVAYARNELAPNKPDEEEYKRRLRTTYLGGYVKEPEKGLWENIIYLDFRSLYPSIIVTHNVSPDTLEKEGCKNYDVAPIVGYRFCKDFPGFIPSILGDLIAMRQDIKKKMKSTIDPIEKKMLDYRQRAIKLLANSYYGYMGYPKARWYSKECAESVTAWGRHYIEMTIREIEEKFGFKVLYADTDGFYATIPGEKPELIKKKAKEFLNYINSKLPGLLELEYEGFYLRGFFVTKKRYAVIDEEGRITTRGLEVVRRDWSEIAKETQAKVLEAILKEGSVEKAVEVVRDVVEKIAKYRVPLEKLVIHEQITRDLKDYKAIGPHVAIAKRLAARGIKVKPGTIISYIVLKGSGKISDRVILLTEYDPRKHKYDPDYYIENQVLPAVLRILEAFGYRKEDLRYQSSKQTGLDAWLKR
Test: Nucleotide selectivity
Format: biochemical
Conditions: against a 'G' template base
Procedure, shortened: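 Base discrimination was measured by PEP assay. OligoTemplate-4 was replaced with 40 nM oligoTemplate-2 or oligoTemplate-5 to give mismatched template bases. For the T—G mismatch, 5 nM BODIPY-FL primer-3 was hybridised to 40 nM oligoTemplate-8. The selectivity ratio is the mismatched IC50 divided by the matched IC50.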

SMILES: CC(C)C(OCc1cn([C@H]2C[C@H](O)[C@@H](COP(=O)(O)OP(=O)(O)OP(=O)(O)O)O2)c(=O)[nH]c1=O)c1ccccc1[N+](=O)[O-] (mixture of isomers) [dU.III, 5-[1-(2-Nitrophenyl)-2-methyl-propyloxy]methyl-2'-deoxyuridine-5’-triphosphate]
- Selectivity ratio (mismatched IC50/matched IC50): poorly extending the primer before revealing inhibitory effects
